Rows were chosen to be rich in hits. Some 1.6% of all compounds tested hit in one or more screens of this group.
Tn7 DDE FP – disrupts Tn7 cyclic peptide binding to fibrin D-Dimer-E complex. inhibition, % at 8.3 µM. FP displacement of FITC-Tn7 peptide from fibrin DD(E); 0% = median of compound wells per plate. actives 0.13% (n = 370,000). P02675;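 active = inhibition above the mean of compounds falling within the control limits plus 3 SD of them, cut at about 14% in these data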
Target sequence (P02675 whole entry, looked up): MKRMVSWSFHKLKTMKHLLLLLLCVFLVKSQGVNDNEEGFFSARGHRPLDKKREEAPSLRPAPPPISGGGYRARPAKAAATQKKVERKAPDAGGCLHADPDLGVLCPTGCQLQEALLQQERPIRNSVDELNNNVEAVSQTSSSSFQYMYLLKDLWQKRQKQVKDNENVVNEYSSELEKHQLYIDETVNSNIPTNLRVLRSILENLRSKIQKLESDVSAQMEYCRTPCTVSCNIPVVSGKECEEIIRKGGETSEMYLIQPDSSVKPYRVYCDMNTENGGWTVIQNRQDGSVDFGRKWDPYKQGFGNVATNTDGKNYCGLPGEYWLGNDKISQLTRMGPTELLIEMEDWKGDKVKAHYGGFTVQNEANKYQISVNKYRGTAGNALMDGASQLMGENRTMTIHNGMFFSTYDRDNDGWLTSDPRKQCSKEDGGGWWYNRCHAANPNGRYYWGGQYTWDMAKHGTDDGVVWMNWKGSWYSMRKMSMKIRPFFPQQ
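Test system – human fibrin DD(E) · Times – 10 min preincubation, 3 h with tracer, room temperature · Detection – fluorescence polarization of the labelled Tn7 tracer · Measure – percent inhibition normalized to high-control wells · Benchmarks – high control wells with 10 µM unlabelled Aha-Tn7 peptide (full inhibition) · Repeats – singlicate testing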
DDE Tn6 FP inh – inhibitors of Tn6 peptide binding to human fibrin DD(E); Fibrin DD(E) TRITC-Tn6 fluorescence polarization displacement; inhibition, % at 8.3 µM; actives 0.21% (n = 370,000); AID 720509;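 active = inhibition above a per-campaign cutoff: mean of compounds within control limits plus 3 SD, cut at about 15% in these data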
ADAM10 inh – ADAM10 inhibition, QFRET primary screen; O14672; recombinant ADAM10, EDANS/DABCYL FRET peptide cleavage, 3 h; inhibition, % at 7 µM; actives 0.62% (n = 370,000);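 active = inhibition above a per-campaign cutoff equal to the mean of compounds falling between control-based bounds plus 3 SD, cut at about 20% in these data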
ADAM17 inh – inhibitors of human ADAM17; P78536; inhibition, % at 6.95 µM; recombinant ADAM17, EDANS/DABCYL FRET peptide cleavage; actives 0.83% (n = 370,000);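 active = inhibition above the mean of compounds lying between control limits plus 3 SD, set per campaign, cut at about 8.5% in these data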
MT1-MMP act inh – blocks activation of human MT1-MMP | P50281 | HT1080 RFP-PRO-GFP cells, GFP/RFP ratio fluorescence, overnight; percent of plate control window, DMSO zero | GFP/RFP ratio change, % at 20 µM | actives 0.061% (n = 360,000);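 active = GFP/RFP ratio change of at least 30% with cell ATP level not reduced by more than half and red fluorescence within 50% of control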
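Assay system: HT1080 cells carrying an RFP-PRO-GFP reporter | Dosing: Single dose of 20 µM compound, 1% DMSO final | Incubation: Cells overnight before dosing, compound overnight, 37 °C, 5% CO2 | Evaluation: GFP/RFP fluorescence ratio | Control set: DMSO and RFP-L50D-GFP cell wells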
ADAM10 confirm – confirmation of inhibitors of human ADAM10 | ADAM10 QFRET peptide cleavage, EDANS fluorescence | inhibition, % at 6.95 µM | actives 1% (n = 2,100) | shares compounds with ADAM10 inh | AID 743208;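 active = inhibition above about 20% chosen separately for each screening run, limit read from the data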
ADAM17 counter – ADAM17 inhibition, counter-screen for ADAM10 exosite hits; shares compounds with ADAM10 inh; ADAM17 QFRET peptide cleavage, EDANS fluorescence; inhibition, % at 6.95 µM; actives 0.5% (n = 2,100);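 active = mean triplicate inhibition above the solvent-only control wells' mean plus 3 SD, cut at about 12% in these data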
Of the large screens only hits and unclear results are named; the others gave an inactive call (follow-up assays come after a bar, where shown).

c1ccc(Nc2cccc(Nc3ccccc3)c2)cc1	none
Cc1cc(=O)[nH]c(SCC(=O)Nc2ccc(F)c(F)c2)n1	none (no result: MT1-MMP act inh)
COC(=O)c1oc2c(c1C)C(=O)CC(C)(C)C2	none
COc1ccc(-n2c(Cc3cccn3C)nnc2SCC(=O)Nc2ccc(Cl)cc2)cc1	ADAM10 inh 86.3 | ADAM10 confirm inactive | ADAM17 counter inactive
CCCSc1ncc(Cl)c(C(=O)Nc2ccc(S(=O)(=O)N3CC(C)OC(C)C3)cc2)n1 (configuration not stated)	ADAM10 inh 20.4 | ADAM10 confirm inactive | ADAM17 counter inactive
COC(=O)c1ccc2nc(-c3ccc(Cl)cc3)c(Cc3ccccc3)n2c1	none (no result: MT1-MMP act inh)
CCC(C)N(C(C)CC)S(=O)(=O)c1ccc2[nH]c(=O)oc2c1 (configuration not stated)	none (no result: MT1-MMP act inh)
C#CCNC(=O)C[C@H]1C[C@@]2(C(=O)OC)C(=C[C@H](C(C)(C)C)O[C@@H]2C)N(CCc2ccc(OC)c(OC)c2)C1=O	none (no result: MT1-MMP act inh)
COCC#Cc1ccc(CC[C@H]2O[C@H]3CC[C@@H](CO)O[C@H]3C[C@H]2n2cc(C(C)(C)O)nn2)cc1	none (no result: MT1-MMP act inh)
CCOC(=O)c1c(C)n(-c2ccc(F)cc2)c2ccc(O)cc12	none (no result: Tn7 DDE FP, DDE Tn6 FP inh, ADAM10 inh, ADAM17 inh)
O=C(N/N=C/C=C/c1ccccc1[N+](=O)[O-])c1cc(-c2cccnc2)nc2ccccc12	none
CCOc1ccc(-c2[nH]ncc2Oc2ccccc2OCC)c(O)c1	ADAM10 inh 26.2 | ADAM10 confirm inactive | ADAM17 counter inactive
Cc1cc2ncn(S(=O)(=O)N3CCOCC3)c2cc1C	none
CC(C)(C)OC(=O)N1CCCC(C(=O)Nc2cccc(C(=O)NCCc3ccccc3)c2)C1 (configuration not stated)	none
CC(C)Oc1ccc(NC(=O)c2ccncc2)cc1	ADAM10 inh 77.7 | ADAM10 confirm inactive | ADAM17 counter inactive
COc1ccc(OC)c(-c2cc(C3CCN(c4ncccc4[N+](=O)[O-])CC3)[nH]n2)c1	ADAM10 inh 24 | ADAM10 confirm inactive | ADAM17 counter inactive
CCOc1ccccc1NC(=S)N1C2CCC1CC(NC(=O)NC13CC4CC(CC(C4)C1)C3)C2 (configuration not stated)	ADAM10 inh 33 | ADAM10 confirm inactive | ADAM17 counter inactive
O=C(Cn1ncc2c1-c1ccccc1OC2)Nc1ccc(S(=O)(=O)N2CCCCC2)cc1	ADAM10 inh 22, ADAM17 inh 10 | ADAM10 confirm inactive | ADAM17 counter inactive
N#CCC(CNc1ncc(C(F)(F)F)cc1Cl)OC(=O)c1cccc([N+](=O)[O-])c1 (configuration not stated)	ADAM10 inh 21 | ADAM10 confirm inactive | ADAM17 counter inactive
COc1ccc(Nc2nc(N)nc(CSC(=S)N3CCCCC3)n2)cc1	none
Cc1ccc(NC(=S)NNC(=O)c2ccc(N3CCOCC3)c([N+](=O)[O-])c2)cc1Cl	ADAM10 inh 20.9 | ADAM10 confirm inactive | ADAM17 counter inactive
C=C(C)COc1ccc(-c2[nH]ncc2Oc2ccc(OC)cc2)c(O)c1	ADAM10 inh 21.3 | ADAM10 confirm inactive | ADAM17 counter inactive
C[C@@H]1CN([C@@H](C)CO)C(=O)c2cccc(NC(=O)Nc3cccc4ccccc34)c2O[C@H]1CN(C)S(=O)(=O)c1ccc2c(c1)OCCO2	none (no result: MT1-MMP act inh)
Cc1ccc(S(=O)(=O)N(CC(=O)Nc2cccc([N+](=O)[O-])c2)C2CCCCC2)cc1	none
COC(=O)C[C@@H]1CC[C@@H]2[C@H](COc3ccc(NC(=O)c4cccc(OC)c4)cc3C(=O)N2C)O1	none (no result: MT1-MMP act inh)
Cc1onc(-c2ccccc2)c1C(=O)NC(=S)NNC(=O)c1ccncc1	none
Cc1ccc(NC2CC(=O)N(CCc3ccccc3)C2=O)cc1 (configuration not stated)	none
COc1cc(NC(=O)C(OC(=O)CNC(=O)c2ccccc2)c2ccccc2)cc(C(F)(F)F)c1 (configuration not stated)	ADAM10 inh 29, ADAM17 inh 15 (no result: MT1-MMP act inh) | ADAM10 confirm inactive | ADAM17 counter inactive
CC(C)c1ccc(C(=O)NCCCNC(=O)c2cnccn2)cc1	ADAM10 inh 50.6 | ADAM10 confirm inactive | ADAM17 counter inactive
CCCCCCCCN1C(=O)[C@@H](CC(=O)N2CCN(C(=O)C3CC3)CC2)C[C@@]2(C(=O)OC)C1=C[C@H](C(C)C)O[C@@H]2C1CC1	none (no result: MT1-MMP act inh)
COC(=O)C(Cc1cnc(Cl)s1)(C(=O)OC)c1ccc(C(F)(F)F)cc1[N+](=O)[O-]	ADAM10 inh 19.9 | ADAM10 confirm inactive | ADAM17 counter inactive
CC1(C)CC(=O)c2c(oc3cc(O)c(O)cc23)C1	ADAM10 inh 21 | ADAM10 confirm inactive | ADAM17 counter inactive
Cc1ccc(NC(=O)COC(=O)/C=C/c2cccs2)cc1	none
O=C(CSc1nc(=O)n(CCCN2CCOCC2)c2c1CCC2)Nc1ccccc1F	ADAM10 inh 80 | ADAM10 confirm inactive | ADAM17 counter inactive
COC(=O)[C@]12C[C@H](CC(=O)NCc3ccc(C)o3)C(=O)N(Cc3ccc4c(c3)OCO4)C1=C[C@H](C(C)C)O[C@@H]2C1CC1	none (no result: MT1-MMP act inh)
O=C(Nc1c(-c2ccc(F)c(F)c2)nc2ncccn12)C1CC1	none (no result: MT1-MMP act inh)
O=[N+]([O-])c1ccc(N/N=C/c2cccc(O)c2O)c(S(=O)(=O)N2CCOCC2)c1	ADAM10 inh 30 | ADAM10 confirm inactive | ADAM17 counter inactive
COc1cc(OC)c(C2CC(=O)N3CN(c4ccccc4)CSC3=C2C#N)cc1OC (configuration not stated)	ADAM10 inh 24 | ADAM10 confirm inactive | ADAM17 counter inactive
O=C(CCn1nnc2ccccc21)N1CCN(c2ccc(F)cc2)CC1	none (no result: MT1-MMP act inh)
COCCCNC(=O)Cn1cc2c(n1)CCC(C)C2 (configuration not stated)	ADAM10 inh 86.6 | ADAM10 confirm inactive | ADAM17 counter inactive
COc1ccc(N(C)C(=O)c2oc(=O)c3ccccc3c2-c2ccc(C)cc2)c(OC)c1	ADAM10 inh 22 | ADAM10 confirm inactive | ADAM17 counter inactive
O=C(Nc1cc(Cl)ccc1-n1cncn1)c1cccc(S(=O)(=O)N2CCOCC2)c1	ADAM10 inh 92.8 | ADAM10 confirm inactive | ADAM17 counter inactive
COc1ccccc1NC(=O)C1=C(C)Nc2nc(-c3ccccc3)nn2C1c1ccccn1 (configuration not stated)	ADAM10 inh 66.7 | ADAM10 confirm inactive | ADAM17 counter inactive
CCOc1cc(C(=O)NCC(C)(C)CNC(=O)c2cc(OCC)c(OCC)c(OCC)c2)cc(OCC)c1OCC	ADAM10 inh 21 | ADAM10 confirm inactive | ADAM17 counter inactive

From PubChem BioAssay
